Assay results published in ChEMBL document CHEMBL1123127, “Comparison of the hypolipidemic activity of cyclic vs. acyclic imides” (1985).

Legend:
Mus musculus [1] = test: Reduction in serum cholesterol in CF1 mice on day 16 following 20 mg/kg i.p. o.d. for 16 days.; format: functional; conditions: ip, 384 h, route intraperitoneal
Outline: (§1)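 Mice dosed at 20 mg/kg per day for 16 days. On days 9 and 16, blood was taken by tail-vein bleeding into nonheparinized microcapillary tubes and spun for 3 min to give serum. Serum cholesterol was measured by a modified Liebermann–Burchard reaction.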

Mus musculus [2] = test: Reduction in serum cholesterol in CF1 mice on day 9 following 20 mg/kg i.p. o.d. for 16 days.; format: functional; conditions: ip, route intraperitoneal; outline: as §1
Mus musculus [3] = test: Reduction in serum triglyceride in CF1 mice on day 14 following 20 mg/kg i.p. o.d. for 16 days.; conditions: ip

In the case of `CCOC(=O)CCN(C(C)=O)C(C)=O`, the inhibition in vivo at 20 mg/kg (Mus musculus [1]) is reported as 25%, the inhibition in vivo at 20 mg/kg (Mus musculus [2]) is reported as 11% and the serum triglyceride % inhibition at 20 mg/kg (Mus musculus [3]) is reported as 11%.

With `CC(=O)N(CCC(=O)O)C(C)=O` the inhibition in vivo at 20 mg/kg (Mus musculus [1]) was 21%, the inhibition in vivo at 20 mg/kg (Mus musculus [2]) was 20% and the serum triglyceride % inhibition at 20 mg/kg (Mus musculus [3]) was 21%.

`CC(=O)CCN(C(C)=O)C(C)=O` showed an inhibition in vivo at 20 mg/kg (Mus musculus [1]) of 30%, an inhibition in vivo at 20 mg/kg (Mus musculus [2]) of 14% and a serum triglyceride % inhibition at 20 mg/kg (Mus musculus [3]) of 20%.

Work on `O=C(O)CCN1C(=O)CCC1=O` yielded an inhibition in vivo at 20 mg/kg (Mus musculus [1]) of 39%, an inhibition in vivo at 20 mg/kg (Mus musculus [2]) of 32% and a serum triglyceride % inhibition at 20 mg/kg (Mus musculus [3]) of 44%.

In the case of `CC(=O)CCn1c(=O)c2ccccc2c2ccccc2c1=O`, the inhibition in vivo at 20 mg/kg (Mus musculus [1]) is reported as 23%, the inhibition in vivo at 20 mg/kg (Mus musculus [2]) is reported as 23% and the serum triglyceride % inhibition at 20 mg/kg (Mus musculus [3]) is reported as 10%.

`CCCCN1C(=O)CCC1=O` showed an inhibition in vivo at 20 mg/kg (Mus musculus [1]) of 15%, an inhibition in vivo at 20 mg/kg (Mus musculus [2]) of 0% and a serum triglyceride % inhibition at 20 mg/kg (Mus musculus [3]) of 35%.

Molecule `CC(=O)CCN(C(=O)c1ccccc1)C(=O)c1ccccc1` has an inhibition in vivo at 20 mg/kg (Mus musculus [1]) of 26%, an inhibition in vivo at 20 mg/kg (Mus musculus [2]) of 23% and a serum triglyceride % inhibition at 20 mg/kg (Mus musculus [3]) of 39%.

`CCOC(=O)CCN1C(=O)CCC1=O` was tested, and the inhibition in vivo at 20 mg/kg (Mus musculus [1]) was 23%, the inhibition in vivo at 20 mg/kg (Mus musculus [2]) was 11% and the serum triglyceride % inhibition at 20 mg/kg (Mus musculus [3]) was 23%.

With `O=C(NC(=O)c1ccccc1)c1ccccc1` the inhibition in vivo at 20 mg/kg (Mus musculus [1]) was 35%, the inhibition in vivo at 20 mg/kg (Mus musculus [2]) was 14% and the serum triglyceride % inhibition at 20 mg/kg (Mus musculus [3]) was 7%.

For `CCCCn1c(=O)c2ccccc2c2ccccc2c1=O`, the inhibition in vivo at 20 mg/kg (Mus musculus [1]) was 23%, the inhibition in vivo at 20 mg/kg (Mus musculus [2]) was 22% and the serum triglyceride % inhibition at 20 mg/kg (Mus musculus [3]) was 48%.

In the case of `O=c1[nH]c(=O)c2ccccc2c2ccccc12`, the inhibition in vivo at 20 mg/kg (Mus musculus [1]) is reported as 18%, the inhibition in vivo at 20 mg/kg (Mus musculus [2]) is reported as 19% and the serum triglyceride % inhibition at 20 mg/kg (Mus musculus [3]) is reported as 19%.

`O=C(O)CCn1c(=O)c2ccccc2c2ccccc2c1=O` showed an inhibition in vivo at 20 mg/kg (Mus musculus [1]) of 16%, an inhibition in vivo at 20 mg/kg (Mus musculus [2]) of 12% and a serum triglyceride % inhibition at 20 mg/kg (Mus musculus [3]) of 25%.

Work on `CCCCN(C(C)=O)C(C)=O` yielded an inhibition in vivo at 20 mg/kg (Mus musculus [1]) of 20%, an inhibition in vivo at 20 mg/kg (Mus musculus [2]) of 11% and a serum triglyceride % inhibition at 20 mg/kg (Mus musculus [3]) of 0%.

For `CCCCN(C(=O)c1ccccc1)C(=O)c1ccccc1`, the inhibition in vivo at 20 mg/kg (Mus musculus [1]) was 19%, the inhibition in vivo at 20 mg/kg (Mus musculus [2]) was 23% and the serum triglyceride % inhibition at 20 mg/kg (Mus musculus [3]) was 30%.

Work on `CC(=O)CCN1C(=O)CCC1=O` yielded an inhibition in vivo at 20 mg/kg (Mus musculus [1]) of 10%, an inhibition in vivo at 20 mg/kg (Mus musculus [2]) of 12% and a serum triglyceride % inhibition at 20 mg/kg (Mus musculus [3]) of 25%.

`CCOC(=O)C(C)(C)Oc1ccc(Cl)cc1` [CLOFIBRATE] was tested, and the inhibition in vivo at 20 mg/kg (Mus musculus [1]) was 13%, the inhibition in vivo at 20 mg/kg (Mus musculus [2]) was 12% and the serum triglyceride % inhibition at 20 mg/kg (Mus musculus [3]) was 25%.

Work on `CC(=O)NC(C)=O` [DIACETAMIDE] yielded an inhibition in vivo at 20 mg/kg (Mus musculus [1]) of 18%, an inhibition in vivo at 20 mg/kg (Mus musculus [2]) of 4% and a serum triglyceride % inhibition at 20 mg/kg (Mus musculus [3]) of 2%.

`O=C1NC(=O)c2ccccc21` [PHTHALIMIDE] showed an inhibition in vivo at 20 mg/kg (Mus musculus [1]) of 43%, an inhibition in vivo at 20 mg/kg (Mus musculus [2]) of 37% and a serum triglyceride % inhibition at 20 mg/kg (Mus musculus [3]) of 56%.

Work on `O=C1CCC(=O)N1` [SUCCINIMIDE] yielded an inhibition in vivo at 20 mg/kg (Mus musculus [1]) of 27%, an inhibition in vivo at 20 mg/kg (Mus musculus [2]) of 2% and a serum triglyceride % inhibition at 20 mg/kg (Mus musculus [3]) of 32%.
